# A selection: hits, their analogues and other compounds. The true share with any hit is near 2.1%.
# C2C12 statin – suppression of simvastatin myotoxicity; C2C12 myotubes + simvastatin, ATP luminescence, 48 h; scaled: DMSO 0, geranylgeraniol control 100; rescue of ATP level, % at 7.49 µM; actives 0.78% (n = 330,000);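 active means mean ATP rescue above about 67%, or every replicate alone reaching that limit, limit read from the data, passing the limit was not always enough; inconclusive means no clear call, values can overlap the other calls; inactive means mean under the limit and some replicate under it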;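 further: myotubes were challenged with 10 µM simvastatin during compound exposure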
# DENV2 CPE – DENV2-induced cell death inhibition | DENV2-infected cells, cytopathic effect rescue, plate reader | CPE inhibition, % at 9.99 µM | actives 1.7% (n = 350,000); in the data active means CPE inhibition above about 20%, passing the limit was not always enough; inconclusive means no clear call, values can overlap the other calls; tested in BHK-21 cells;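 further: 0% = median of neutral control wells and 100% = median of positive control wells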
# Cneo AK release – Cryptococcus neoformans lysis via adenylate kinase release; C. neoformans lysis, adenylate kinase release luminescence, 4 h; normalised: neutral wells 0, clomiphene wells 100; lysis activity, % at 15 µM; actives 0.2% (n = 360,000); AID 651654;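 active means mean lysis activity across replicates of at least 80%, whatever share of replicates individually reach that level; inactive means mean lysis activity below 80%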
#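 Assay system: C. neoformans cells. Amount: yeast cell density of 5 × 10^6 cells/mL. Technique: AK luminescence. Buffer or medium: YPD. Times: static 4 h at 37 °C with compound, 1 h detection. Dosing: single-point compound dose. Read-out: lysis from increased AK signal.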
# XiGFP reactiv – X-chromosome reactivation activator; actives 0.055% (n = 360,000); XiGFP mouse fibroblasts, % GFP-positive cells imaging, 3 d; cells co-treated with 5-aza-dC sensitizer; scaled so ellipticine positive control = 100%; activation, % at 7.58 µM;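 active means mean normalized replicate activation at least 10% and every replicate at or above 10%; inconclusive means only one of the two criteria met; inactive means mean below 10% and not all replicates reach 10%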;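 further: 0% = median of on-plate neutral control wells and 100% = ellipticine 6 µM median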
#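 material = 68-5-11 XiGFP fibroblast line | medium = DMEM plus 5-aza-dC sensitizer | schedule = 3 days compound exposure | benchmarks = positive control ellipticine, 6 µM final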
# Active calls of the source: *; ? = inconclusive; nt = not tested or not shown; ! = not active in a repeat.
SMILES,C2C12 statin,DENV2 CPE,Cneo AK release,XiGFP reactiv
CCC(C)(C)C1CCc2[nH]nc(C(=O)NCc3ccc(Cl)cc3)c2C1 (stereo not given),13.7,-12.6,-1.2,-0.3
C[C@@H]1CN([C@H](C)CO)C(=O)c2cc(NC(=O)CCN3CCOCC3)ccc2O[C@@H]1CN(C)C(=O)Nc1ccc2c(c1)OCO2,-8.6,49.8*,2.8,0.0
Cc1noc(C)c1NC(=O)Nc1ccc2c(c1)C(=O)N(C)[C@@H]1CC[C@H](CC(=O)N[C@@H]3CCN(Cc4ccccc4)C3)O[C@H]1CO2,19.2,-0.9,3.0,0.2
COc1ccc2c(c1)SCCC2=O,17.8,nt,nt,nt
CCO[C@@H]1OC(C(=O)NC2CC2)=C[C@H](c2ccc(C(F)(F)F)cc2)[C@H]1CCCO,-6.7,11.8,-6.5,0.1
COc1ccc(CCN2C(=O)CCC2(C)C(=O)NCc2cccnc2)cc1OC (stereo not given),21.8,nt,0.8,nt
CCCCCCOc1ccc(C(CC(N)=O)C(=O)O)cc1 (stereo not given),107.2*,7.5,-0.9,0.1
COc1ccccc1S(=O)(=O)Nc1ccc2c(c1)OC[C@H](C)NC[C@@H](C)[C@@H](OC)CN(C)C2=O,-4.4,1.7,0.0,-0.1
CO[C@H]1CN(C)C(=O)c2cc(NS(=O)(=O)c3ccc(Cl)cc3)ccc2OC[C@@H](C)N(C)C[C@@H]1C,2.5,-9.1,-6.3,0.1
COc1ccc(NC(=O)N(C)C[C@H]2Oc3ccc(NC(=O)CCN4CCOCC4)cc3C(=O)N([C@H](C)CO)C[C@@H]2C)cc1,4.0,51.5*!,-2.4,0.0
COc1cccc(CN2C[C@@H](C)[C@H](OC)CN(C)C(=O)c3ccc(NS(=O)(=O)c4cn(C)cn4)cc3OC[C@H]2C)c1,11.1,nt,-0.5,-0.2
CCS(=O)(=O)N1CC(=O)N2[C@H](CO)[C@@H](c3ccc(-c4ccccc4F)cc3)[C@H]2C1,nt,-4.4,nt,0.2
C/C=C/c1cnc2c(c1)C(=O)N([C@@H](C)CO)C[C@H](C)[C@@H](CN(C)C(=O)CCN1CCCCC1)O2,-5.6,nt,nt,0.0
O=C(C[C@H]1C[C@H]2c3cc(NC(=O)NC4CCCCC4)ccc3O[C@H]2[C@H](CO)O1)NCC1CC1,-10.3,-1.5,-2.2,0.2
Cc1noc(C)c1S(=O)(=O)Nc1ccc2c(c1)C(=O)N([C@@H](C)CO)C[C@@H](C)[C@@H](CN(C)C(=O)Nc1ccc3c(c1)OCO3)OCCCC[C@@H](C)O2,nt,-2.5,4.0,0.1
O=C(C1CCOCC1)N1CC2(C1)[C@H](c1ccccc1)[C@@H](CO)N2Cc1ccc(Cl)cc1,nt,28.7*,nt,0.3
O=C(N[C@H]1CC[C@H](CCn2cc(C3(O)CCCC3)nn2)O[C@H]1CO)C1CCOCC1,-12.2,31.7*,45.8,-0.4
COc1ccc2c3c([nH]c2c1)[C@H](CO)N(C(C)=O)CC31CN(C(=O)c2cccc(F)c2)C1,nt,83.5*,nt,0.5
CC(C)(C)NC(=O)C(c1ccncc1)n1c(=O)c(-c2ccco2)nc2ccccc21 (stereo not given),nt,30.6*,nt,-0.1
COc1ccc(CCN(C)C(=O)c2c(C)nn(CC(C)C)c2Cl)cc1OC,6.7,-9.0,0.5,0.1
C=CCOC(=O)c1ccc(-n2cncn2)nc1,133.8*,nt,-0.4,nt
Cc1ccc(-c2cc(N)n(-c3ccc(F)cc3)n2)cc1,nt,-1.3,nt,0.2
C[C@H]1CN([C@@H](C)CO)C(=O)CCCn2cc(nn2)CO[C@@H]1CN(C)Cc1cccc(C(=O)O)c1,-21.8,23.9*,1.3,-0.3
COc1ccc2c3c(n(C)c2c1)[C@H](CO)N(C(=O)C1CCC1)CC31CN(Cc2cccc(F)c2)C1,nt,22.0*,nt,0.3
COCC(=O)N1[C@@H](C#N)[C@@H](c2ccc(C3=CCCCC3)cc2)[C@@H]1CO,-35.9,24.1*,-3.0,0.0
SMILES,C2C12 statin,DENV2 CPE,Cneo AK release,XiGFP reactiv
Cc1ccc(NC(=O)c2cc(Cl)nc3ccccc23)cc1,-3.8,nt,3.8,nt
COc1ccc2c3c(n(C)c2c1)[C@H](CO)N(C)CC31CN(CC2CC2)C1,nt,9.0,nt,0.0
CN(C)CCCNC(=O)C[C@H]1CC[C@H](NS(=O)(=O)c2ccccc2)[C@H](CO)O1,-1.7,4.4,-4.0,-0.1
COCC#Cc1cnc2c(c1)C(=O)N([C@H](C)CO)C[C@H](C)[C@H](CN(C)C(=O)c1ccc3c(c1)OCO3)O2,3.3,2.7,-1.1,-0.1
c1ccc2c(c1)ncn2-c1ncnc2sc3c(c12)CCCC3,-8.1,nt,-2.2,nt
CCNC(=O)C[C@@H]1CC[C@H]2[C@@H](COC[C@H](O)CN2C(=O)C2CCOCC2)O1,-23.8,-0.3,-1.1,0.0
C[C@@H]1CCCCO[C@H](CN(C)C(=O)NC2CCCCC2)[C@@H](C)CN([C@@H](C)CO)C(=O)c2cc(NC(=O)NC3CCCCC3)ccc2O1,nt,46.8*,-11.5,0.0
COc1ccc2c3c(n(C)c2c1)[C@H](CO)N(C(=O)CN1CCOCC1)CC31CN(Cc2ccncc2)C1,nt,36.6*,nt,0.4
CN(C)c1ccc2c(c1)[C@@H]1C[C@H](CC(=O)NCc3ccccc3)O[C@@H](CO)[C@@H]1O2,-4.4,20.7*,-3.4,0.2
COc1cc(CCCN2CCNC[C@@H]2c2ccccc2)cc(OC)c1OC,-3.1,70.2*,-3.4,0.6
Cn1c(=O)n(CC(=O)NC2CCCCC2)c(=O)c2ccccc21,72.1*,nt,-0.3,nt
O=C(CSc1nc(CCC2CCCC2)nc2ccccc12)NCc1ccc2c(c1)OCO2,12.8,-3.5,115.4*,0.2
CO[C@@H]1CN(C)C(=O)c2cc(NC(=O)C3CC3)ccc2OC[C@H](C)N(C(=O)c2ccccn2)C[C@H]1C,7.1,nt,nt,-0.2
O=C(NCC1CCCCC1)[C@@H]1[C@@H](CO)[C@@H]2Cn3c(cccc3=O)[C@H]1N2CCc1ccccc1,-38.4,110.0*,-0.9,0.3
Cc1ccc(C(=O)O/N=C(\N)c2ccccn2)cc1,-97.4,28.8*,-10.4,0.1
CC(C)NC(=O)N(C)C[C@@H]1Oc2c(NC(=O)CCCCCC(=O)Nc3ccccc3N)cccc2C(=O)N([C@@H](C)CO)C[C@H]1C,nt,24.9*,nt,-0.1
Cc1ccc(C(=O)c2c3ccc([N+](=O)[O-])cc3[n+]([O-])n2CCCN)cc1,17.8,20.7*,1.1,0.1
CCC(=O)N1CC2(CCN(Cc3ccccc3Cl)CC2)c2c([nH]c3cc(OC)ccc23)[C@H]1CO,nt,-0.7,nt,0.0
C[C@H](CO)N1C[C@H](C)[C@H](CN(C)C(=O)c2ccc(F)cc2)Oc2ncc(Br)cc2C1=O,-0.5,1.1,4.6,-0.9
Cc1noc(C)c1S(=O)(=O)Nc1ccc2c(c1)C(=O)N([C@@H](C)CO)C[C@@H](C)[C@H](CN(C)Cc1ccc(C(=O)O)cc1)OCCCC[C@H](C)O2,nt,24.5*,-3.5,0.2
C[C@H]1CN([C@@H](C)CO)C(=O)Cc2cc(NS(=O)(=O)c3ccccc3)ccc2O[C@H]1CN(C)Cc1ccc(-c2ccccc2)cc1,-16.4,?,0.1,0.3
CCOC1=C2CN(S(=O)(=O)c3ccc(C)cc3)[C@@H](c3ccc(CC)cc3)C[C@H]2[C@H]2C(=O)N(c3ccccc3)C(=O)[C@H]2C1,-8.8,0.9,0.0,0.0
COc1ccc(S(=O)(=O)NCc2cccnc2)c2ccccc12,93.8*,-0.8,0.7,0.1
